Assay [1] deals with HCT-8. In words: In vitro for cytotoxicity against human colon tumor cells (HCT-8) in culture. It counts as functional, cell-based.
Assay [2] has as its system L1210. Put plainly: In vitro for cytotoxicity against murine leukemia cells (L1210). Format: functional, cell-based. Particulars: Mus musculus.
Assay [3] has as its system Lewis lung carcinoma cell line. Put plainly: Evaluated in vivo for antitumor activity against Lewis lung carcinoma; i denotes Inactive. Format: functional, organism-based. The following applies: Mus musculus. An outline of the steps: (§1)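 Mice inoculated intravenously with 10^6 Lewis lung carcinoma cells, then drug intraperitoneally in 0.1 mL 30% v/v ethanol-water on days 5, 9 and 13. D50 (mg/kg per day for 50% ILS) taken from dose-response graph. ILS at optimal dose versus untreated tumor-bearing controls. Survivors counted at 40 days.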

Assay [4] relates to Lewis lung carcinoma cell line. In words: In vivo for antitumor activity against Lewis lung carcinoma. Format: functional, Mus musculus. An outline of the steps: as §1
In assay [5] the test system is Lewis lung carcinoma cell line. Put plainly: Evaluated in vivo for antitumor activity against Lewis lung carcinoma; g denotes ILS of 50% could not be reached at any dose level. It counts as functional, organism-based. The following applies: Mus musculus. The method in brief:
as §1

The subject of assay [6] is P388. In words: In vivo for antitumor activity against P388 leukemia. Format: functional, Mus musculus. The method in brief: (§2)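 Mice given 10^6 P388 leukemia cells intraperitoneally, then drug intraperitoneally in 0.1 mL 30% v/v ethanol-water on days 1, 5 and 9. D50 (mg/kg per day giving 50% ILS) read from dose-response graph. ILS at optimal dose versus untreated controls. Long-term survival counted at 30 days.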

For assay [7], the system named is P388. In words: In vivo for antitumor activity against P388 leukemia. It counts as functional, Mus musculus. An outline of the steps:
as §2

Assay [8] concerns poly[d(A-T)]. Put plainly: Binding constant relative to amsacrine (Δlog K) for DNA binding by ethidium bromide displacement. Particulars: Bos taurus.
For assay [9], the system named is Lewis lung carcinoma cell line. Put plainly: Evaluated in vivo for antitumor activity against Lewis lung carcinoma. Format: functional, Mus musculus. The method in brief:
as §1

pIC50: −log10 of the molar value. Activity calls are given as the source filed them. The rule behind the calls is not given here.

Turning to `CNc1ccc2c(Nc3ccc(NS(C)(=O)=O)cc3NC)c3ccccc3nc2c1`, the results for the pIC50 in assay [1] and in assay [2] were 6.09 and 8.24, respectively. Besides, the ILSmax result in [3] was “inactive”. Moreover, the OD in assay [4] and in assay [6] was 2.6 mg/kg each time. In addition, the D50 result in [5] is “ILS of 50% could not be reached”; in assay [7] it was 0.2 mg/kg. In assay [7], this compound yielded an ILSmax of 208%. The Δlog K in assay [8] was found to be 7.53.

With `CNc1cc(NS(C)(=O)=O)ccc1Nc1c2ccccc2nc2cc(Br)ccc12`, the pIC50 – broadly, −log10 of the IC50, conventionally taken in molar units – in assay [1] is 6.85; in assay [2] it was 7.42. The values for the ILSmax in assay [4] and in assay [7] were 49% and 136%, respectively. For the same compound, the OD in assay [4] came to 20 mg/kg; in [6] it was 66 mg/kg. For the same compound, the D50 entry in assay [5] is “ILS of 50% could not be reached”; in [7], 5 mg/kg. Further, the Δlog K in assay [8] was 6.99.

In the case of `CNC(=O)c1cccc2c(Nc3ccc(NS(C)(=O)=O)cc3NC)c3cccc(OC)c3nc12`, the pIC50 was under 6.00 in assay [1] and 6.49 in assay [2]. For the same compound, the ILSmax in assay [4] was determined as 34%; in [7], 148%. Besides, the OD in assay [4] and in [6] was 65 mg/kg throughout. Further, the D50 result in [5] was “ILS of 50% could not be reached”; in assay [7] it was 30 mg/kg. Besides, in assay [8], the Δlog K amounted to 6.92.

Take `CNc1cc(NS(C)(=O)=O)ccc1Nc1c2ccc(Br)cc2nc2c(C)cccc12`: the pIC50 in assay [1] is 7.31; in [2], 7.68. Further, the ILSmax amounted to 34% in [4] and 122% in assay [7]. Besides, the OD in [4] and in assay [6] was 13.3 mg/kg in each case. In addition, the D50 entry was “ILS of 50% could not be reached” in assay [5] and 7 mg/kg in [7]. Also, the Δlog K in assay [8] is 7.27.

Consider `CNc1cc(NS(C)(=O)=O)ccc1Nc1c2ccccc2nc2cc(C)ccc12`, for which the pIC50 is 7.23 in [1] and 7.72 in assay [2]. The ILSmax in assay [4] is listed as 41%; in assay [7], 88%. In addition, the OD in [4] and in [6] was 8.9 mg/kg each time. Besides, the D50 entry in assay [5] is “ILS of 50% could not be reached”; in assay [7] it was 3.5 mg/kg. Further, in assay [8], the Δlog K is 6.71.

Regarding `COc1cc(NS(C)(=O)=O)ccc1Nc1c2ccccc2nc2ccccc12` [AMSACRINE], the D50 result in assay [5] was “ILS of 50% could not be reached”.

Take `CNc1cc(NS(C)(=O)=O)ccc1Nc1c2ccccc2nc2ccc(C)cc12`: the pIC50 in assay [1] was 5.77; in [2], 6.26. Also, the ILSmax is listed as 200% in assay [4] and 8% in assay [7]. Moreover, the OD in assay [4] and in [6] was 100 mg/kg each time. For the same compound, the D50 result is “ILS of 50% could not be reached” in assay [5] and 55 mg/kg in [7]. In addition, the Δlog K in [8] came to 5.89.

On to `CNC(=O)c1cccc2c(Nc3ccc(NS(C)(=O)=O)cc3NC)c3cccc(C)c3nc12`, for which the pIC50 was 6.45 in assay [1] and 7.09 in assay [2]. The ILSmax was found to be 62% in assay [4] and 94% in assay [7]. Besides, the OD was found to be 30 mg/kg in assay [4] and 13.3 mg/kg in assay [6]. For the same compound, the figures for the D50 in assay [9] and in assay [7] were 25 mg/kg and 6 mg/kg, respectively.

Regarding `CNc1cc(NS(C)(=O)=O)ccc1Nc1c2ccc(C)cc2nc2c(OC)cccc12`, the pIC50 in assay [1] is 7.15; in assay [2], 7.19. The figures for the ILSmax in assay [4] and in assay [7] were 194% and 122%, respectively. Besides, the OD worked out at 20 mg/kg in assay [4] and 13.3 mg/kg in [6]. The D50 came to 10 mg/kg in assay [9] and 5.5 mg/kg in [7].

The values above are taken from ChEMBL document CHEMBL1123442 (J Med Chem, 1986).
